Drawing on ChEMBL document CHEMBL4011650, “3-Hydroxy-1H-quinazoline-2,4-dione as a New Scaffold To Develop Potent and Selective Inhibitors of the Tumor-Associated Carbonic Anhydrases IX and XII” (J Med Chem, 2017), this text covers Ki, viability and Activity for three molecules.

Calls of active or inactive are those of the source. The rule behind the calls is not given here.

One data set addresses Carbonic anhydrase 9 (Homo sapiens, UniProt Q16790).
A short description of data set [1]: Antiproliferative activity against human HT-29 cells assessed as cell viability at 100 uM after 48 hrs under normoxic conditions by MTT assay relative to control. It is filed as cell-based. The conditions noted are these: read-out: Activity. The method in brief:
(§1)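 HT-29 cells in high-glucose DMEM with 20% FBS were seeded at 1·10^4/well and treated 24 h later. Incubation was under normoxia (20% O2, air with 5% CO2) at 37 °C for 16, 48 or 72 h. Viability was read by MTT reduction (1 mg/ml, 30 min), with formazan in DMSO read at 550 nm, relative to untreated control set at 100%. Quadruplicates on at least three cell batches.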

For data set [2], the system named is HT-29. Put plainly: Antiproliferative activity against human HT-29 cells assessed as reduction in cell viability at 30 to 300 uM after 16 hrs under normoxic conditions by MTT assay relative to control. The settings on record: ht-29, 16 h. Type of data set: cell-based. The method in brief:
as §1

Data set [3] is described as follows: Antiproliferative activity against human HT-29 cells assessed as cell viability at 30 uM after 72 hrs under normoxic conditions by MTT assay relative to control. Type of data set: cell-based. The settings on record: read-out: Activity. The gist of the method:
as §1

The nature of data set [4]: Antiproliferative activity against human HT-29 cells assessed as cell viability at 30 uM after 48 hrs under normoxic conditions by MTT assay relative to control. Type of data set: cell-based. The settings on record: read-out: Activity. The method in brief: as §1
The test system of data set [5] is HT-29. Put plainly: Antiproliferative activity against human HT-29 cells assessed as cell viability at 30 uM after 48 hrs under hypoxic conditions by MTT assay relative to control. The conditions noted are these: HT-29, 48 h, read-out: Activity. Type of data set: functional. The method in brief:
(§2)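 HT-29 cells were grown in high-glucose DMEM with 20% FBS, seeded at 1·10^4/well and dosed 24 h later. Incubation was in a hypoxic chamber (0.1% O2, 5% CO2, balance N2) for 16, 48 or 72 h. Cells were washed, given MTT 1 mg/ml for 30 min at 37 °C, and formazan was dissolved in DMSO and read at 550 nm. Viability is % of untreated control, mean ± S.E.M.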

The target in the next data set is Carbonic anhydrase 1 (Homo sapiens, UniProt P00915). The experiment in a line: Inhibition of recombinant human carbonic anhydrase 1 preincubated for 15 mins prior to testing by phenol red based stopped-flow CO2 hydration assay.
Sequence of Carbonic anhydrase 1 (P00915 whole entry): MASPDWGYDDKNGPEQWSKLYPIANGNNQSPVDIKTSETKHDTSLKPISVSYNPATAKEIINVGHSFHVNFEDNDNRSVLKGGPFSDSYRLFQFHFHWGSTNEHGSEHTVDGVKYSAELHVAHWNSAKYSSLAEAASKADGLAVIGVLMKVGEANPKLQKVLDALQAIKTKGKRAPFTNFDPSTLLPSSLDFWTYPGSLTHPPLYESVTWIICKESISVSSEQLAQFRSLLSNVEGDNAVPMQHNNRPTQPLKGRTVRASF
In data set [6] the test system is HT-29. The experiment in a line: Antiproliferative activity against human HT-29 cells assessed as cell viability at 30 uM after 72 hrs under hypoxic conditions by MTT assay relative to control. It is filed as functional. The conditions noted are these: HT-29, 72 h, read-out: Activity. The method in brief:
as §2

Data set [7] concerns HT-29. The experiment in a line: Antiproliferative activity against human HT-29 cells assessed as cell viability at 300 uM after 48 hrs under hypoxic conditions by MTT assay relative to control. It is filed as functional. The conditions noted are these: HT-29, 48 h, read-out: Activity. The method in brief:
as §2

A further data set has as its target Carbonic anhydrase 2 (Homo sapiens, UniProt P00918). The experiment in a line: Inhibition of recombinant human carbonic anhydrase 2 preincubated for 15 mins prior to testing by phenol red based stopped-flow CO2 hydration assay.
A short description of data set [8]: Antiproliferative activity against human HT-29 cells assessed as cell viability at 300 uM after 72 hrs under normoxic conditions by MTT assay relative to control. It is filed as cell-based. The conditions noted are these: read-out: Activity. The method in brief:
as §1

The test system of data set [9] is HT-29. Put plainly: Antiproliferative activity against human HT-29 cells assessed as cell viability at 100 uM after 72 hrs under hypoxic conditions by MTT assay relative to control. It is filed as functional. The settings on record: HT-29, 72 h, read-out: Activity. The method in brief: as §2
The nature of data set [10]: Antiproliferative activity against human HT-29 cells assessed as cell viability at 100 uM after 72 hrs under normoxic conditions by MTT assay relative to control. It is filed as cell-based. The settings on record: read-out: Activity. The gist of the method: as §1
The nature of data set [11]: Antiproliferative activity against human HT-29 cells assessed as cell viability at 300 uM after 48 hrs under normoxic conditions by MTT assay relative to control. It is filed as cell-based. The conditions noted are these: read-out: Activity. The method in brief: as §1
Data set [12] has as its system HT-29. Put plainly: Antiproliferative activity against human HT-29 cells assessed as cell viability at 300 uM after 72 hrs under hypoxic conditions by MTT assay relative to control. It is filed as functional. The settings on record: HT-29, 72 h, read-out: Activity. The gist of the method:
as §2

Data set [13] relates to HT-29. Put plainly: Antiproliferative activity against human HT-29 cells assessed as reduction in cell viability at 30 to 300 uM after 16 hrs under hypoxic conditions by MTT assay relative to control. It is filed as functional, cell-based. The method in brief:
as §2

Data set [14] concerns HT-29. Put plainly: Antiproliferative activity against human HT-29 cells assessed as cell viability at 100 uM after 48 hrs under hypoxic conditions by MTT assay relative to control. Type of data set: functional. The conditions noted are these: HT-29, 48 h, read-out: Activity. The gist of the method:
as §2

In the case of `O=C(NCc1ccccc1)Nc1ccc2[nH]c(=O)n(O)c(=O)c2c1`, the figures for the Ki on Carbonic anhydrase 9, at Carbonic anhydrase 1 and on Carbonic anhydrase 2 were 0.0267 µM, over 10 µM and over 10 µM, respectively. Besides, the viability at 48 h, 100 µM in [1] came out at 56.9%. Further, the Activity entry in the data set with HT-29 [2] is given as “Toxic”. Further, in data set [3], the viability at 72 h, 30 µM worked out at 32.4%. Further, in data set [4], the viability at 48 h, 30 µM was determined as 57.4%. Also, the viability at 30 µM in the data set on HT-29 [5] is 50.6%; in the data set with HT-29 [6], 33.4%. Moreover, the viability at 300 µM was 78.2% in the data set with HT-29 [7] and 59.9% with HT-29 [12]. Also, the viability at 72 h, 300 µM in [8] is 61.3%. The viability at 100 µM in the data set with HT-29 [9] was 40.2%; with HT-29 [14] it was 46%. For the same molecule, in data set [10], the viability at 72 h, 100 µM stood at 51.7%. Besides, in data set [11], the viability at 48 h, 300 µM worked out at 85.6%. In the data set with HT-29 [13], the outcome was Active.

For `O=c1[nH]c2cc(C(F)(F)F)c([N+](=O)[O-])cc2c(=O)n1O`, the Ki is 0.0097 µM on Carbonic anhydrase 9, over 10 µM on Carbonic anhydrase 1 and over 10 µM at Carbonic anhydrase 2. For the same molecule, in data set [1], the viability at 48 h, 100 µM was found to be 57.7%. For the same molecule, the viability at 72 h, 30 µM in [3] is 41.5%. Also, the viability at 48 h, 30 µM in data set [4] came out at 53.9%. For the same molecule, the viability at 30 µM was 45.2% in the data set on HT-29 [5] and 38.6% with HT-29 [6]. For the same molecule, the figures for the viability at 300 µM in the data set with HT-29 [7] and with HT-29 [12] were 50.2% and 40.3%, respectively. The viability at 72 h, 300 µM in data set [8] turned out to be 49.7%. Besides, the results for the viability at 100 µM in the data set on HT-29 [9] and in the data set with HT-29 [14] were 38.2% and 46.8%, respectively. Further, the viability at 72 h, 100 µM in [10] was 45.3%. Besides, the viability at 48 h, 300 µM in [11] came to 45.1%.

On to `O=C1C=CCN1c1cc2c(=O)n(O)c(=O)[nH]c2cc1Cl`, for which the Ki at Carbonic anhydrase 9 is 0.0083 µM; on Carbonic anhydrase 1, over 10 µM; on Carbonic anhydrase 2, over 10 µM. Besides, the viability at 48 h, 100 µM in [1] was 56.2%. Further, the viability at 72 h, 30 µM in [3] came to 36.4%. In addition, the viability at 48 h, 30 µM in data set [4] was 48.5%. For the same molecule, the viability at 30 µM in the data set with HT-29 [5] stood at 50.6%; in the data set on HT-29 [6], 20.6%. Besides, the viability at 300 µM in the data set with HT-29 [7] is 88.9%; in the data set with HT-29 [12], 65.2%. For the same molecule, the viability at 72 h, 300 µM in [8] stood at 68.3%. The viability at 100 µM in the data set with HT-29 [9] came to 45.7%; with HT-29 [14] it was 60.1%. The viability at 72 h, 100 µM in data set [10] is 57.3%. In addition, the viability at 48 h, 300 µM in data set [11] was determined as 106%.
